These results are taken from PubChem BioAssay.

Activity calls are given as the source filed them.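 Rule for the calls, unless noted: active = NADPH fluorescence slope more negative than the mean of all samples by about 3 SD, 99.7% confidence; inactive = the rest.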

A short description of assay [1]: inhibitors of TNFa-induced NFkB p65 translocation, primary screen, imaging, HUVEC, MLSMR starter and 10KST1 sets (AID 438;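 active = inhibition above 20% together with a positive visual image hit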;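 note: compound added about 3h40 before a 20 min TNFalpha stimulation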;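 for inhibition: signal is the nuclear over cytoplasmic p65 intensity ratio per well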). Particulars: HUVEC TNFa-induced p65 nuclear translocation; cell count: measured here: nuclei count (cytotoxicity indicator), at 2.08 µM; inhibition: at 2 µM, stronger effect = higher value, 0% TNFa-plus-vehicle, 100% no-TNFa wells.
The nature of assay [2]: endothelial E-selectin expression blockers – imaging, HUVEC, immunofluorescence, MLSMR starter and 10KST1 sets, primary screen (AID 487;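 active = visually confirmed hit in the image check and inhibition above 20%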;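 for inhibition: signal is fraction of cell area covered by stained E-selectin grains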;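 for nuclei count: 100% = median nuclei count of all wells on the same plate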). Particulars: HUVEC TNFalpha-induced E-selectin immunofluorescence imaging, at 2 µM; inhibition: stronger effect = higher value; nuclei count: measured here: cell number, toxicity.
The nature of assay [3]: Primary imaging screen for DUSP6 inhibitors that restore phospho-Erk in transfected HeLa cells, chemical complementation (AID 609;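 active = compounds giving at least 50% inhibition in the cell-based MKP-3 phosphatase rescue imaging test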;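 for inhibition: phospho-Erk level distribution per well compared with pooled transfected vehicle control wells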). Particulars: HeLa MKP-3 transfected, phospho-Erk imaging KS statistic, at 10 µM, cells stimulated with TPA for 15 min.
Assay [4] concerns the target Dual specificity protein phosphatase 6 (Homo sapiens) (UniProt Q16828). The assay is described as above. Particulars: HeLa MKP-3 transfected, phospho-Erk imaging KS statistic; at 10 µM; stronger effect = higher value; cells stimulated with TPA for 15 min.
In assay [5] the target is Voltage-gated potassium channel subunit beta-2 (Rattus norvegicus) (UniProt P62483). The assay is described as follows: inhibitors of rat Kvbeta2 reductase activity – biochemical, NADPH fluorescence, primary screen (AID 622;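 active = fluorescence slope higher than the sample average by over 3 SD, cut at about -0.22 in these data, passing the limit was not always enough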;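 note: slope of raw intensity against log time taken from 70 to 1610 s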). Particulars: recombinant KvBeta, 4-cyanobenzaldehyde reduction, at 10 µM, stronger effect = higher value.
Assay [6] has the same target. Briefly: enhancers of rat Kvbeta2 NADPH turnover – biochemical, NADPH fluorescence, primary screen (AID 623).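 Note: fluorescence intensity change per second fitted from 20 to 320 s.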 Particulars: Recombinant KvBeta, NADPH fluorescence decrease slope, 10 min; at 10 µM; stronger effect = lower value.
Assay [7] deals with Muscarinic acetylcholine receptor M4 (Homo sapiens) (UniProt P08173). The assay is described as follows: M4-linked GIRK flux change, two-sided – cell-based, HEK293 M4/GIRK, thallium flux, BTC-AM, M4 allosteric agonist project, primary screen (AID 625;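 active = fluorescence slope after compound addition differing from the mean of all tested samples at 99.7% confidence, mostly higher but some lower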;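 note: thallium influx through GIRK channels coupled to M4 in HEK293 cells with BTC-AM dye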). Particulars: at 10 µM, actives lie on both sides. A digest of the protocol:
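Material – HEK293 cells with M4 receptor and GIRK channels · Buffer or medium – pH 7.3 thallium assay buffer · Doses – one dose, 10 µM final · Timing – cells overnight at 37 °C, BTC-AM loading 1 h, reads 2 min total · Measured by – kinetic fluorescence with BTC-AM dye · Controls – carbachol and DMSO controls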

Assay [8] is described as follows: inhibitors of larval lipid processing in zebrafish, primary screen, whole organism, PED6 fluorescence, gall bladder and intestine (AID 686;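 active = a full or partial loss of lipid-probe fluorescence in the fish gall bladder, intestine or both, judged by eye; inactive = no fluorescence loss, or compound toxic to the fish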;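 note: larvae 5 to 7 days old with five fish per well; signal comes from phospholipase A2 cleavage of quenched PED6 carried via bile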). Particulars: Zebrafish larvae PED6 lipid processing, fluorescence scoring; screened at 20 µM (by protocol). A digest of the protocol: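 system = live zebrafish larvae aged 5-7 days, whole organism | probe or stimulus = ingested quenched lipid PED6 at 100 nM | doses = 20 µM single dose | timing = overnight exposure | detection = fluorescence microscopy with visual scoring of gall bladder and intestine | read-out = visual per-well fluorescence inhibition score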

Assay [9] is described as follows: loss of swimming-algae plug formation – whole organism, Chlamydomonas reinhardtii, WT vs cilia-less mutant, absorbance, 96-well, primary screen (AID 463189;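 active = inhibition at or above 50% relative to wild type and mutant plate controls; inactive = inhibition below 50%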;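 note: 0% = wild type cc124 cells in DMSO and 100% = ciliumless bld1 mutant cells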). Particulars: Chlamydomonas reinhardtii gravitaxis, OD600 absorbance, 2 days; at 10 µM; stronger effect = higher value.
Where [10] appears, read: measured here: cell density z-score.
The mark [11] stands for this setting: measured here: nuclear c-Myc green intensity z-score.
The mark [12] stands for this setting: measured here: nuclear pErk red intensity z-score, stronger effect = higher value.

Chain of Voltage-gated potassium channel subunit beta-2 (Rattus norvegicus) (P62483 whole entry, looked up): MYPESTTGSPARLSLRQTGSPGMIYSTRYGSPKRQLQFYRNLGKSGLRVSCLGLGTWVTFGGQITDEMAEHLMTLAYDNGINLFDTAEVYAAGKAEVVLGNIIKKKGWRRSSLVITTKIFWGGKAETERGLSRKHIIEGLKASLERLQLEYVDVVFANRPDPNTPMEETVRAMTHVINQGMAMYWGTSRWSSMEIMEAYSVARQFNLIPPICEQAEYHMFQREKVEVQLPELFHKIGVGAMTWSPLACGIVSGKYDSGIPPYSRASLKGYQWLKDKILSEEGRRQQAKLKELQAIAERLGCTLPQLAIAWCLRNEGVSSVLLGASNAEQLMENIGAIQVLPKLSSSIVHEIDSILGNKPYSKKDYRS
Chain of Dual specificity protein phosphatase 6 (Homo sapiens) (Q16828 whole entry, looked up): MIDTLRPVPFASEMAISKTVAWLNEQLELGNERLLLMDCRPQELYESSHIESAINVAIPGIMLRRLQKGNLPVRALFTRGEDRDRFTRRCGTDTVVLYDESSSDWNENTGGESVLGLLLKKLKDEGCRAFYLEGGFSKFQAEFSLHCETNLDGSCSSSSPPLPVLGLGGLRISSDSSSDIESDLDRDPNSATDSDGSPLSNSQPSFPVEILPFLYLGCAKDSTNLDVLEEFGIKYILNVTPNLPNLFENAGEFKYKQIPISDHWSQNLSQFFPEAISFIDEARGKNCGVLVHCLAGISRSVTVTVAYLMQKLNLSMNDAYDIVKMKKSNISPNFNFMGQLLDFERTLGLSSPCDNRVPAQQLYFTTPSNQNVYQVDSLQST
Chain of Muscarinic acetylcholine receptor M4 (Homo sapiens) (P08173 whole entry, looked up): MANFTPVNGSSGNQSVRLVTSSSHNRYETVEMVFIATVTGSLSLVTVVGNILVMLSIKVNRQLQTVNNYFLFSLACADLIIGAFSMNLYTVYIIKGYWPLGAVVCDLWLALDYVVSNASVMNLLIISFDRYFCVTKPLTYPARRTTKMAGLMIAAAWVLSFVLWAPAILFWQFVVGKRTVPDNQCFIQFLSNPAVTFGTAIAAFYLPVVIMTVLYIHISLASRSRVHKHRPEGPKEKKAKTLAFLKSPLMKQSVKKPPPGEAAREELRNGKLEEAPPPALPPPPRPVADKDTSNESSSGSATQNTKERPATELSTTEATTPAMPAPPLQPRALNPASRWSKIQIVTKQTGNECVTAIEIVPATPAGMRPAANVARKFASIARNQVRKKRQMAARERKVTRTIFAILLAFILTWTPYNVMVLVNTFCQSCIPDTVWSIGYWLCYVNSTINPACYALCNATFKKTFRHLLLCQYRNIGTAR

For orientation: inhibition means the change of the read-out against control, counted positive when it falls. Take `COc1ccccc1C(=O)Nc1cc(Cl)ccc1O`: the cell count in [1] was 582. In addition, the inhibition in assay [1] is -2.4% (inactive); in assay [2] it was -76% (inactive); in assay [4], 9.42% (inactive); in assay [9] it was 21.5% (inactive). The nuclei count in assay [2] was 123%. The z-score in assay [3] (setting [10]) was -1.1; in assay [3] (setting [11]), 0.45; in [3] (setting [12]), 1.34. The fluorescence slope in assay [5] was -0.431 (inactive); in assay [7] it was 0.00516 (inactive). The NADPH fluorescence slope in assay [6] was -0.000129 (inactive). For the same molecule, the molecule was called inactive in [8].
`COc1ccc(C2/C(=C(\O)c3ccc4c(c3)OCCO4)C(=O)C(=O)N2CCCN(C)C)cc1` (centres undefined): the cell count in [1] stood at 368. For the same molecule, the inhibition in assay [1] is -2.4% (inactive); in assay [2] it was -14.3% (inactive); in assay [4], 3.56% (inactive); in [9], -13.1% (inactive). Moreover, in assay [2], the nuclei count is 131%. Moreover, the z-score is -2.04 in [3] (setting [10]), 0.887 in assay [3] (setting [11]) and -0.106 in assay [3] (setting [12]). Moreover, the fluorescence slope is -0.506 (inactive) in [5] and 0.00537 (inactive) in [7]. In addition, the NADPH fluorescence slope in assay [6] is -3.1e-05 (inactive). Also, in [8], the molecule was called inactive.
`O=C(C1=C(O)C(=O)N(CCCN2CCOCC2)C1c1ccccn1)c1cc2ccccc2o1` (centres undefined): in assay [1], the cell count stood at 558. Besides, the inhibition in [1] is -4.5% (inactive); in assay [2], 55.2% (inactive); in assay [4], 12.7% (inactive); in assay [9] it was 23.5% (inactive). The same molecule yielded a nuclei count in assay [2] of 95.5%. Besides, the z-score was 0.823 in [3] (setting [10]), 0.459 in [3] (setting [11]) and -0.11 in [3] (setting [12]). For the same molecule, the fluorescence slope in [5] is -0.441 (inactive); in assay [7], 0.0054 (inactive). In addition, in [6], the NADPH fluorescence slope is -0.000374 (active). Further, in [8], the outcome was inactive.
`CC(=O)/C=C(\C)NCCNc1c(F)c(F)c(CO)c(F)c1F`: the cell count in assay [1] worked out at 570. The inhibition in assay [1] is -4.3% (inactive); in assay [2] it was -22.3% (inactive); in assay [4], 1.9e-07% (inactive); in assay [9] it was 42.2% (inactive). Further, in assay [2], the nuclei count was determined as 145%. Besides, the z-score in assay [3] (setting [10]) was 0.666; in assay [3] (setting [11]) it was -0.56; in [3] (setting [12]), 0.111. Further, the fluorescence slope was -0.319 (inactive) in [5] and 0.00522 (inactive) in assay [7]. In addition, the NADPH fluorescence slope in [6] was -1.4e-05 (inactive). In addition, the molecule was called inactive in assay [8].
On to `CCOC(=O)CSc1nc(N2CCOCC2)c2c(c1C#N)CC(C)(C)N(C)C2`, for which the cell count in [1] came out at 531. The inhibition in assay [1] is -4.6% (inactive); in assay [2] it was -19.7% (inactive); in assay [4], 1.42% (inactive); in assay [9], 33.8% (inactive). In assay [2], this molecule displayed a nuclei count of 102%. The z-score in assay [3] (setting [10]) is -0.379; in [3] (setting [11]) it was 0.944; in [3] (setting [12]) it was -0.77. Further, the fluorescence slope is -0.505 (inactive) in [5] and 0.00477 (inactive) in assay [7]. In [6], the NADPH fluorescence slope was 4.1e-05 (inactive). In addition, the molecule was called inactive in assay [8].
With `CC1(C)Cc2nc(NCCN3CCOCC3)c(C#N)cc2CO1`, in [1], the cell count stood at 586. Moreover, the inhibition is -8.3% (inactive) in assay [1], -133% (inactive) in [2], -0.233% (inactive) in [4] and -7.98% (inactive) in assay [9]. The molecule also displayed a nuclei count in assay [2] of 149%. The figures for the z-score in assay [3] (setting [10]), in assay [3] (setting [11]) and in assay [3] (setting [12]) were 0.143, 0.853 and 0.307, respectively. The figures for the fluorescence slope in [5] and in assay [7] were -0.486 (inactive) and 0.00414 (inactive), respectively. Besides, the NADPH fluorescence slope in assay [6] is -8.5e-05 (inactive). Also, the call in [8] was inactive.
Regarding `CCC1SC2=NC(C)=C(C(=O)OCCOC)C(c3ccc(C(=O)OC)cc3)N2C1=O` (centres undefined), the cell count in assay [1] is 441. Further, the inhibition in assay [1] was -11.9% (inactive); in assay [2], -71.6% (inactive); in assay [4], -2.29% (inactive); in [9] it was 6.13% (inactive). This molecule displayed a nuclei count in assay [2] of 154%. Besides, the z-score was 0.414 in [3] (setting [10]), -0.811 in assay [3] (setting [11]) and -0.806 in assay [3] (setting [12]). Moreover, the fluorescence slope was -0.411 (inactive) in [5] and 0.0052 (inactive) in assay [7]. For the same molecule, the NADPH fluorescence slope in assay [6] is -4.9e-05 (inactive). Also, in assay [8], the result was inactive.
Take `CCOC(=O)c1[nH]c2ccccc2c1NC(=O)CN(C)C`: the cell count in assay [1] is 656. Besides, the inhibition in assay [1] was 2.2% (inactive); in assay [2] it was -136% (inactive); in [4], 7.93% (inactive); in [9], -6.18% (inactive). Moreover, in assay [2], the nuclei count stood at 180%. The z-score in assay [3] (setting [10]) is 0.955; in assay [3] (setting [11]), 0.5; in assay [3] (setting [12]) it was -0.213. For the same molecule, the fluorescence slope in [5] is -0.476 (inactive); in assay [7], 0.00584 (inactive). Moreover, the NADPH fluorescence slope in [6] is -4.7e-05 (inactive). In addition, the molecule was called inactive in assay [8].
For `COCc1[nH]nc2c1C(c1sccc1C)C(C#N)=C(N)O2` (centres undefined), the cell count in assay [1] is 569. Also, the inhibition in [1] was -7.1% (inactive); in assay [2], -22.2% (inactive); in assay [4] it was 8.31% (inactive); in assay [9] it was 0.653% (inactive). This molecule had a nuclei count in [2] of 170%. Further, the figures for the z-score in assay [3] (setting [10]), in assay [3] (setting [11]) and in assay [3] (setting [12]) were 1.09, -0.767 and 0.181, respectively. Besides, the fluorescence slope was -0.488 (inactive) in [5] and 0.00573 (inactive) in assay [7]. Besides, the NADPH fluorescence slope in assay [6] is -2.8e-05 (inactive). Further, the outcome in assay [8] was inactive.
With `Cc1c(=O)n(OCc2c(F)cccc2F)c2ccccc2[n+]1[O-]`, the cell count in assay [1] worked out at 542. Further, the inhibition in assay [1] was -10.8% (inactive); in assay [2], -125% (inactive); in assay [4], 3.97% (inactive); in assay [9], -0.428% (inactive). In assay [2], this molecule had a nuclei count of 163%. The results for the z-score in assay [3] (setting [10]), in assay [3] (setting [11]) and in assay [3] (setting [12]) were -0.166, -0.624 and -0.0317, respectively. In addition, the fluorescence slope in assay [5] is -0.406 (inactive); in assay [7] it was 0.00531 (inactive). Moreover, in [6], the NADPH fluorescence slope was -4.3e-05 (inactive). Also, the molecule was classed as inactive in assay [8].
Turning to `CC(C)c1nc(NCCN2CCOCC2)c(C#N)c2c1COC(C)(C)C2`, the cell count in assay [1] worked out at 401. Also, the inhibition in assay [1] is -10.6% (inactive); in assay [2] it was -276% (inactive); in assay [4] it was -0.584% (inactive); in assay [9], 71.3% (active). The molecule also returned a nuclei count in [2] of 186%. The z-score in [3] (setting [10]) is -0.66; in assay [3] (setting [11]), -0.209; in assay [3] (setting [12]) it was 1.4. In addition, the values for the fluorescence slope in assay [5] and in assay [7] were -0.473 (inactive) and 0.00407 (inactive), respectively. In addition, the NADPH fluorescence slope in assay [6] is -0.000118 (inactive). In addition, the molecule was classed as inactive in assay [8].
As to `CCOC(=O)C1=C(N)n2c(s/c(=C\c3cccnc3)c2=O)=C(C(=O)OC)C1c1cccnc1` (centres undefined), the cell count in [1] is 326. The inhibition in assay [1] is -14.1% (inactive); in [2] it was -129% (inactive); in [4], -2.59% (inactive); in assay [9] it was -3.27% (inactive). Moreover, the nuclei count in [2] amounted to 110%. Further, the values for the z-score in assay [3] (setting [10]), in assay [3] (setting [11]) and in assay [3] (setting [12]) were -0.584, 1.82 and -0.0878, respectively. Moreover, the fluorescence slope in assay [5] is -0.501 (inactive); in assay [7], 0.00354 (inactive). For the same molecule, in [6], the NADPH fluorescence slope is 1.7e-05 (inactive). Moreover, the result in assay [8] was inactive.
On to `CCCOC(=O)CSC1=C(C#N)C(c2ccc3c(c2)OCO3)CC(=O)N1` (centres undefined), for which the cell count in [1] is 674. Also, the inhibition is -6.1% (inactive) in [1], -91.1% (inactive) in [2], -7.86% (inactive) in assay [4] and 6.85% (inactive) in [9]. For the same molecule, in assay [2], the nuclei count stood at 161%. The z-score in [3] (setting [10]) was 0.796; in assay [3] (setting [11]) it was -0.679; in assay [3] (setting [12]) it was -1.26. The values for the fluorescence slope in assay [5] and in assay [7] were -0.487 (inactive) and 0.00536 (inactive), respectively. Further, in assay [6], the NADPH fluorescence slope was -6.2e-05 (inactive). For the same molecule, the molecule was called inactive in assay [8].
